Measured values from ChEMBL document CHEMBL5653631, “A Potent and Selective ULK1 Inhibitor Suppresses Autophagy and Sensitizes Cancer Cells to Nutrient Stress” (iScience, 2018).
Blank lines part the entries; values can stand above or below the compound they belong to.

Legend:
[1] = target: Tyrosine-protein kinase ABL2 (Homo sapiens) (UniProt P42684); assay: Inhibition of human recombinant ABL2 at 500 nM in presence of ATP by radiometric assay relative to control
Outline: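 Panel of 327 recombinant human kinases in radiometric activity assays, each screened in duplicate at a single inhibitor concentration; percent activity remaining relative to vehicle control, percent inhibition taken as 100 minus activity remaining.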

[2] = target: Dual specificity tyrosine-phosphorylation-regulated kinase 1A (Homo sapiens) (UniProt Q13627); assay: Inhibition of human recombinant DYRK1A at 500 nM related to control ULK1
[3] = target: Tyrosine-protein kinase receptor UFO (Homo sapiens) (UniProt P30530); assay: Inhibition of human recombinant AXL at 500 nM related to control ULK1
Outline: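 Panel of 327 recombinant human kinases, each assayed in vitro by radiometric activity assay in duplicate at a single inhibitor concentration per compound, chosen with reference to its ULK1 inhibition. Activity remaining was expressed as percent of vehicle control, and percent inhibition was calculated as 100 minus percent activity remaining.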

[4] = target: T1, Mitogen-activated protein kinase kinase kinase 3 (Homo sapiens) (UniProt Q99759); assay: Inhibition of human recombinant MAP3K3 at 500 nM in presence of ATP by radiometric assay relative to control
T1 sequence (whole entry): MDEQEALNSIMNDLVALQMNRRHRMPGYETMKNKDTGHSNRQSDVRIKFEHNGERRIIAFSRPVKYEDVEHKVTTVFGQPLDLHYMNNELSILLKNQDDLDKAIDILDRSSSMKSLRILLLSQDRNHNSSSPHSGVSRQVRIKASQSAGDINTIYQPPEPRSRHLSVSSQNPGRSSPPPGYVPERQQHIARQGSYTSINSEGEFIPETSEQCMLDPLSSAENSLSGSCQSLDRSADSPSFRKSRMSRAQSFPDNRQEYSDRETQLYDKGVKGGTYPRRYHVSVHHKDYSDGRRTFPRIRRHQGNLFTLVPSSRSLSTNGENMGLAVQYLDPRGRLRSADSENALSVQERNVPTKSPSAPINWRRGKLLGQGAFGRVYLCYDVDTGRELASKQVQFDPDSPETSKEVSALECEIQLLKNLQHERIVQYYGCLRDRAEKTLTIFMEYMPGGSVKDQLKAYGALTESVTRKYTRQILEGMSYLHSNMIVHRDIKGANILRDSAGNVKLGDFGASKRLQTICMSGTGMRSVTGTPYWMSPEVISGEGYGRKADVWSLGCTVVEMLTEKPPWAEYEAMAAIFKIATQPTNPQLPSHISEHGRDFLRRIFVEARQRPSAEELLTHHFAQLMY

[5] = target: T2, Serine/threonine-protein kinase ICK (Homo sapiens) (UniProt Q9UPZ9); assay: Inhibition of human recombinant ICK at 500 nM in presence of ATP by radiometric assay relative to control
T2 sequence (whole entry): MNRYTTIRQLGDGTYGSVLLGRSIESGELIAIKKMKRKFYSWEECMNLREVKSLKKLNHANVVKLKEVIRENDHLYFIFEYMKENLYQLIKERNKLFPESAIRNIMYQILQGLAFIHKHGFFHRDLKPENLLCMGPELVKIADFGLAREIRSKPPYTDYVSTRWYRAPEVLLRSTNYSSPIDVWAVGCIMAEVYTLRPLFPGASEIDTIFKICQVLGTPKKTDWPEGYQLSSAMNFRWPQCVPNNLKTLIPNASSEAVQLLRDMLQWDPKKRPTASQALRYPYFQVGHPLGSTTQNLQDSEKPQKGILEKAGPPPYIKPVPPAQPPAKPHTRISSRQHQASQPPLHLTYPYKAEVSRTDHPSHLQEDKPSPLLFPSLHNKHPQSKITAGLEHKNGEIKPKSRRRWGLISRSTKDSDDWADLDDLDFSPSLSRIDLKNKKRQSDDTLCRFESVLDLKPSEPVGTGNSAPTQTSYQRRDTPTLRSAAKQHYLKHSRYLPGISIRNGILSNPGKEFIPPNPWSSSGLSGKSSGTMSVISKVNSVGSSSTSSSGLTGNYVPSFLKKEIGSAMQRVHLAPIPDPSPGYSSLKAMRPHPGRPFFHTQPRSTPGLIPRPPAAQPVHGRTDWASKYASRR

[6] = target: Serine/threonine-protein kinase B-raf (Homo sapiens) (UniProt P15056); assay: Inhibition of human recombinant BRAF at 500 nM related to control ULK1
[7] = target: Serine/threonine-protein kinase pim-2 (Homo sapiens) (UniProt Q9P1W9); assay: Inhibition of human recombinant PIM2 at 500 nM in presence of ATP by radiometric assay relative to control
[8] = target: Serine/threonine-protein kinase D2 (Homo sapiens) (UniProt Q9BZL6); assay: Inhibition of human recombinant PKD2 at 500 nM related to control ULK1
[9] = target: Platelet-derived growth factor receptor alpha (Homo sapiens) (UniProt P16234); assay: Inhibition of human recombinant PDGFRa at 15 nM in presence of ATP by radiometric assay relative to control
[10] = target: Cyclin-dependent kinase 7 (Homo sapiens) (UniProt P50613); assay: Inhibition of human recombinant CDK7 at 40 nM related to control ULK1
[11] = target: Protein kinase C beta type (Homo sapiens) (UniProt P05771); assay: Inhibition of human recombinant PKCb at 40 nM in presence of ATP by radiometric assay relative to control
[12] = target: T3, Serine/threonine-protein kinase ULK3 (Homo sapiens) (UniProt Q6PHR2); assay: Inhibition of human recombinant ULK3 at 40 nM related to control ULK1
T3 sequence (whole entry): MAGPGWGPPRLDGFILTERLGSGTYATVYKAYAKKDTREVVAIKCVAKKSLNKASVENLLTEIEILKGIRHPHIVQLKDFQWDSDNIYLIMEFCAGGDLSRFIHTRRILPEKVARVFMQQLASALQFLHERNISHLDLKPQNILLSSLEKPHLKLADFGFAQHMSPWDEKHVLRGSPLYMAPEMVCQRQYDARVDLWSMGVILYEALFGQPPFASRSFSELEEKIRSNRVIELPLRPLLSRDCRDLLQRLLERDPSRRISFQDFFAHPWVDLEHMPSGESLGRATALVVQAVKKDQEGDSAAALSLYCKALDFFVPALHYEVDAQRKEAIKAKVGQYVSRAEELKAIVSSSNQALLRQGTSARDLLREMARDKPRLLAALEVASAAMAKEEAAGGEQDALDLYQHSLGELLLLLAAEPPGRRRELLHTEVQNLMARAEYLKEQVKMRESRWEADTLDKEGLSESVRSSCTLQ

[13] = target: eIF-2-alpha kinase GCN2 (Homo sapiens) (UniProt Q9P2K8); assay: Inhibition of human recombinant GCN2 at 40 nM related to control ULK1
[14] = target: Angiopoietin-1 receptor (Homo sapiens) (UniProt Q02763); assay: Inhibition of human recombinant Tie2 at 40 nM related to control ULK1

Chain of Platelet-derived growth factor receptor alpha (Homo sapiens) (P16234 whole entry): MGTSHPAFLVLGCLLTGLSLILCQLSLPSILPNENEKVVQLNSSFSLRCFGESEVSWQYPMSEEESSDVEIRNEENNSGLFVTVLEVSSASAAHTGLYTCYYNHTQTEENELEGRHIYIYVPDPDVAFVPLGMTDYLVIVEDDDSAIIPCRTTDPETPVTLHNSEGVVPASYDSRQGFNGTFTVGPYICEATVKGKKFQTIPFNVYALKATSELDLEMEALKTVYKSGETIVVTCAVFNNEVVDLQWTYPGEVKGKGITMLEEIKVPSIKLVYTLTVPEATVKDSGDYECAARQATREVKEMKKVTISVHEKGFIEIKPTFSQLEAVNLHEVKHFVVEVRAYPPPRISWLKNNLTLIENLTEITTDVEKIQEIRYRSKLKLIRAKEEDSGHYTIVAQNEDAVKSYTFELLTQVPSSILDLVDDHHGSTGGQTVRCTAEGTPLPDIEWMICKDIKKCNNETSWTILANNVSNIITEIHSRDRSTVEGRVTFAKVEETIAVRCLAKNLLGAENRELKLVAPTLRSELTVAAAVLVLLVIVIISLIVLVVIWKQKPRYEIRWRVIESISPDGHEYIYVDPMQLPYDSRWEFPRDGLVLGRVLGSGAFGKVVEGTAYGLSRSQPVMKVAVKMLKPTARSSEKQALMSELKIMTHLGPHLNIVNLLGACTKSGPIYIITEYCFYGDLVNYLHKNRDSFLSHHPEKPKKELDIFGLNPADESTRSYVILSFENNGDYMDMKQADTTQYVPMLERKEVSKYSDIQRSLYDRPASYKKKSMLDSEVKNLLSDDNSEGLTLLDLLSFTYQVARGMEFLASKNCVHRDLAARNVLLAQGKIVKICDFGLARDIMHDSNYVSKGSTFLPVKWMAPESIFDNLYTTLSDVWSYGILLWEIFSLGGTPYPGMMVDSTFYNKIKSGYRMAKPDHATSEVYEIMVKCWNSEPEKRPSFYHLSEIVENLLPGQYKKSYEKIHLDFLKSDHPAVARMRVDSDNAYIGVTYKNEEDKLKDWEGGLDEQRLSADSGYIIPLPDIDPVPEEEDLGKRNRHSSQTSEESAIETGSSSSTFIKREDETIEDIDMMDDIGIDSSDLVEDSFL
Chain of Cyclin-dependent kinase 7 (Homo sapiens) (P50613 whole entry): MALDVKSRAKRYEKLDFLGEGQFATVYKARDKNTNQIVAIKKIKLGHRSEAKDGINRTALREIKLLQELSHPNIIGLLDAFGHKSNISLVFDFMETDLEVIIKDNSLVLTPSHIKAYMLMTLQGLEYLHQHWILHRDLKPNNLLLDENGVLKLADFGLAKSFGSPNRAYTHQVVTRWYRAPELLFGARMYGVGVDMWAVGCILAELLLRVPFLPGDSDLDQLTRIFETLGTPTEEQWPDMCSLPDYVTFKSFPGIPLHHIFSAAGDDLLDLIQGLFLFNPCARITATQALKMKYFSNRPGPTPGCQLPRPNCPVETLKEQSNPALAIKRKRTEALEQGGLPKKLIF
Chain of Tyrosine-protein kinase ABL2 (Homo sapiens) (P42684 whole entry): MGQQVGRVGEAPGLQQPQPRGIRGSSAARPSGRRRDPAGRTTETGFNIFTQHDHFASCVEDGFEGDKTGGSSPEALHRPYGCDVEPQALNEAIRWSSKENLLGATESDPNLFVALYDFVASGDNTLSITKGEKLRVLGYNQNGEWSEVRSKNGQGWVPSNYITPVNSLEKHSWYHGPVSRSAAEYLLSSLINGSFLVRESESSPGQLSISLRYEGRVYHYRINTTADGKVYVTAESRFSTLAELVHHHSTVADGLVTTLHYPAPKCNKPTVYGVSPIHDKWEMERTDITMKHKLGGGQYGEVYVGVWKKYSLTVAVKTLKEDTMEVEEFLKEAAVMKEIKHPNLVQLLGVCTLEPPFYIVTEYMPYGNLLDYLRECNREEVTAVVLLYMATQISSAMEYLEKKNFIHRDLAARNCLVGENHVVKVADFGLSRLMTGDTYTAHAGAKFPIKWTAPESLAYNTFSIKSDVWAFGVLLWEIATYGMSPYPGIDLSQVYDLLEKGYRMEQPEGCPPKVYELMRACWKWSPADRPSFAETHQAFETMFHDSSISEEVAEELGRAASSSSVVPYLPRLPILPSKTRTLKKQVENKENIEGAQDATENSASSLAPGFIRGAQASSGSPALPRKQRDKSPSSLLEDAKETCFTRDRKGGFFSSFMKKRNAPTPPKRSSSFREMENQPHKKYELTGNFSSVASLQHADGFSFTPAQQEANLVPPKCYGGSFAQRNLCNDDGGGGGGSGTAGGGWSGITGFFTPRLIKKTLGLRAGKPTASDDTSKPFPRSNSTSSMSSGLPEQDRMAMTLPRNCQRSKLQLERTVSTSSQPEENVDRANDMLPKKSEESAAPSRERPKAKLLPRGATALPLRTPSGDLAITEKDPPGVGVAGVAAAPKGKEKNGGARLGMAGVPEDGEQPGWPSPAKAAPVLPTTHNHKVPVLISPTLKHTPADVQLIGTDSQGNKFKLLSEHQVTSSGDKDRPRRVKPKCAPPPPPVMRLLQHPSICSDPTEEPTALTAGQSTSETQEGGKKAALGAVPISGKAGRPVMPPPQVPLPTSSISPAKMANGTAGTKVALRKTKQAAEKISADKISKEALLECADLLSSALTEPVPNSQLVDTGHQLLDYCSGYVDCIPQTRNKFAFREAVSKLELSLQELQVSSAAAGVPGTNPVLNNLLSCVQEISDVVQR
Chain of Serine/threonine-protein kinase D2 (Homo sapiens) (Q9BZL6 whole entry, looked up): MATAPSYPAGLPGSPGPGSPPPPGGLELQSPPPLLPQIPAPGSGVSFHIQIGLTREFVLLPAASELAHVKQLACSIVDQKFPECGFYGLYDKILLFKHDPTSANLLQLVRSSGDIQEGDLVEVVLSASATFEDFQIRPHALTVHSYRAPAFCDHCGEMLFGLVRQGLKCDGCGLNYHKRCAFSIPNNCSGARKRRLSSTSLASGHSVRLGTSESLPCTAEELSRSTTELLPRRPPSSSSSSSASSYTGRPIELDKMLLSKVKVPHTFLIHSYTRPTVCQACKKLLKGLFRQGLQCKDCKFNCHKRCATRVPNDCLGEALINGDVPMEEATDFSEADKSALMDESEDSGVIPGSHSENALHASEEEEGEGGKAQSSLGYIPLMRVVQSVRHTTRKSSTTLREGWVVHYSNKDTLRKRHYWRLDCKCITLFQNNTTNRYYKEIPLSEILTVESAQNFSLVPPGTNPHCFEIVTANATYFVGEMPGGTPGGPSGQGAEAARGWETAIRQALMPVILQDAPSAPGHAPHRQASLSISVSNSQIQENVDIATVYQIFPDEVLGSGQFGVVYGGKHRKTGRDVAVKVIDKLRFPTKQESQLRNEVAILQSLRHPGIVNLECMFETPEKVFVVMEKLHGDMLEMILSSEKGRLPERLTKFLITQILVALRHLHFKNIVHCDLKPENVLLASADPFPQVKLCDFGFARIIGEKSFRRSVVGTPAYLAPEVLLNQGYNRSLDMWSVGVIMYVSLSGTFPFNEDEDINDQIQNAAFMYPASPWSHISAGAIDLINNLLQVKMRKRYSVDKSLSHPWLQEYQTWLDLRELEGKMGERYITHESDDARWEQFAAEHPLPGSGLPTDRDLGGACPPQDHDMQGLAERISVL
Chain of Serine/threonine-protein kinase pim-2 (Homo sapiens) (Q9P1W9 whole entry, looked up): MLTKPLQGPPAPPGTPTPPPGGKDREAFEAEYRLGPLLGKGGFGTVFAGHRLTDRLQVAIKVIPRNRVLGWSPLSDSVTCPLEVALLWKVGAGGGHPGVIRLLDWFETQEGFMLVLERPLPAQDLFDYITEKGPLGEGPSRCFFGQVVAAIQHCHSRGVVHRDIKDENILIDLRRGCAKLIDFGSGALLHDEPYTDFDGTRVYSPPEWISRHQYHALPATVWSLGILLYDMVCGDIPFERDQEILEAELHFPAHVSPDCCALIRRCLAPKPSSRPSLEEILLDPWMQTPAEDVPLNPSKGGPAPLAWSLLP
Chain of Protein kinase C beta type (Homo sapiens) (P05771 2-671 limits assumed): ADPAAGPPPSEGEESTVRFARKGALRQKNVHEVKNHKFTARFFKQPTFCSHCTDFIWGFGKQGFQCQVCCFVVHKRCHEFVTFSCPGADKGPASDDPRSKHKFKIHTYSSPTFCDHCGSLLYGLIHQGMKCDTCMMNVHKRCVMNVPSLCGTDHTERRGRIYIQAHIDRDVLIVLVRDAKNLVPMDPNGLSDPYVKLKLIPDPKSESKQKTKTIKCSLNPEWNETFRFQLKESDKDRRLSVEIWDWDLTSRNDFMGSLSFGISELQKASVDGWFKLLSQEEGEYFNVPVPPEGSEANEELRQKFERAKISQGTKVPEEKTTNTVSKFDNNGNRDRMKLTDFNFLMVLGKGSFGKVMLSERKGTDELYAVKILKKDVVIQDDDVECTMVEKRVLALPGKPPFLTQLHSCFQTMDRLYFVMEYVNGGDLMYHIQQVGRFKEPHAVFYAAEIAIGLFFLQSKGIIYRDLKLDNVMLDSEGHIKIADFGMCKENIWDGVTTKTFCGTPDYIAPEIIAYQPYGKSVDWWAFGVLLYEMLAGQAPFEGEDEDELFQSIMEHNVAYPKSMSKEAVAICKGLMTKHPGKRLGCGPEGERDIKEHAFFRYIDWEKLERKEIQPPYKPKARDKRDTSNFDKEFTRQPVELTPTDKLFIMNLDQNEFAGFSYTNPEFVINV

inhibition [1]: 21% | fold change (FC) [2]: 0.01 | fold change (FC) [3]: 0.07 | inhibition [4]: 0% | inhibition [5]: 3% | fold change (FC) [6]: 0.11 | inhibition [7]: 2% | fold change (FC) [8]: 0.16
SMILES: CNC(=O)c1ccccc1Oc1nc(Nc2cc(OC)c(OC)c(OC)c2)ncc1Br

inhibition [9]: 5%
SMILES: CC(C)[C@H](NC(=O)c1cc(-c2cnn3cc(-c4ccc(OCCN5CCCCC5)cc4)cnc23)cs1)C(F)(F)F

fold change (FC) [10]: 0.32 | inhibition [11]: 3% | fold change (FC) [12]: 0.07 | fold change (FC) [13]: 0.05 | fold change (FC) [14]: 0
SMILES: O=C(N[C@@H](C1CC1)C(F)(F)F)c1cc(-c2cnn3cc(-c4ccc(F)cc4)cnc23)cs1
